# Assay outcomes from PubChem BioAssay.
# MrgX1 antag = human MrgX1 receptor antagonism, primary screen; MRGX1-HEK293 calcium flux, Fluo-4, BAM8-22 antagonism; active compounds read low; B-score at 10 µM; 1.3% of 310,000 active;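 active means calcium-response B-score plate-corrected more than 3 library SD below zero, starting fluorescence within 5 deviations, no agonist response on first addition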;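 further: peak minus trough fluorescence over baseline after final BAM8-22 challenge near maximal dose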
# PHOSPHO1 block = blocks human PHOSPHO1 phosphatase activity. Q8TCT1. recombinant PHOSPHO1, absorbance phosphatase assay. inhibition, % at 13.3 µM. 1.1% of 290,000 active. AID 1565; in the data active means inhibition above about 60%
# Target sequence (Q8TCT1 whole entry, looked up): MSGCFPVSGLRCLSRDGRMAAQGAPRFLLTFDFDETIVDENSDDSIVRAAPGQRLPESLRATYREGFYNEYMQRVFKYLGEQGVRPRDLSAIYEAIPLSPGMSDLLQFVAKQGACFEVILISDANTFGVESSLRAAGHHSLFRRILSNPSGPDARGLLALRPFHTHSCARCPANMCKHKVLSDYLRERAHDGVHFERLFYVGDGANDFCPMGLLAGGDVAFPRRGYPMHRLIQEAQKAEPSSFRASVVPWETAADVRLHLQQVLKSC
# RGS4 act = potentiators or activators of RGS4; B-score at 10 µM; HEK293 M3R/inducible RGS4, carbachol calcium flux Fluo4; active compounds read low; 0.92% of 310,000 active; AID 463111;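 active means B-score of the integrated calcium signal more than 4 SD below the library mean, with starting fluorescence not abnormally high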;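 further: negative B-score means reduced calcium response which marks RGS4 activation or potentiation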
#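 Assay system: Inducible-RGS4 HEK293 cells carrying M3 receptor | Schedule: Compound preincubation 20 min at room temperature before agonist | Signal: Kinetic calcium fluorescence imaging with Fluo4-AM dye, 2 µM | Read-out basis: B score from integrated fluorescence ratio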
# MrgX1 PAM = allosterically activates human MrgX1 receptor signaling | Q96LB2 | MrgX1-HEK293, Fluo-4 calcium flux, FDSS; active compounds read high | B-score at 10 µM | 0.63% of 310,000 active | AID 588675;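 active means plate-corrected calcium response at least 3 library SD above typical, normal starting fluorescence, not activating the receptor alone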;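 further: compound read alongside a low EC10 to EC30 dose of BAM8-22 agonist; peak minus trough fluorescence over baseline measured at the second addition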
# RGS4 block = inhibitors of human RGS4; P49798; HEK293 M3R/RGS4 inducible, Fluo-4 calcium flux; active compounds read high; triggered by carbachol at its EC20; B-score at 10 µM; 0.45% of 310,000 active;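 active means B-score, a plate-corrected calcium signal, over three deviations above library mean, with baseline fluorescence within five deviations of library mean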;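 further: RGS4 expression induced by doxycycline in cells with stable M3 receptor; B-score is computed from the integrated fluorescence ratio over baseline after carbachol; higher B-score means a larger calcium signal and so more RGS4 inhibition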
# Target sequence (P49798 whole entry, looked up): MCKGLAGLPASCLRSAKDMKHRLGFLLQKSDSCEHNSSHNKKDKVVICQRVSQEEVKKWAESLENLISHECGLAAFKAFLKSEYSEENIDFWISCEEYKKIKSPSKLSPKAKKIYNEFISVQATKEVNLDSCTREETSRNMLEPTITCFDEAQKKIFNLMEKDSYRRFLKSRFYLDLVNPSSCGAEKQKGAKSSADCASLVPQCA
# MrgX1 ag = human MrgX1 receptor agonism, primary screen; 0.44% of 310,000 active; B-score at 10 µM; MrgX1-HEK293 cells, Fluo-4 calcium fluorescence, agonist mode; active compounds read high;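 active means calcium response B-score plate-corrected fluorescence ratio at least 3 library SD, with starting fluorescence B-score inside 5 SD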
#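 Assay system: stable human MrgX1 HEK293 cell line. Quantity: 15,000 cells per well. Schedule: cells plated overnight, dye loaded 0.5 h 37 °C, 0.5 h room temperature. Detection: Fluo-4 NW calcium-flux fluorescence, kinetic read. Read-out basis: peak-minus-minimum fluorescence over baseline, converted to B scores. Control set: positive and negative control wells on each plate.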
# MrgX1 ant reconf = confirmation of human MrgX1 receptor antagonists; AID 602420; MrgX1-HEK293, BAM8-22 calcium flux, Fluo-4; active compounds read low; shares compounds with MrgX1 antag; remaining BAM8-22 calcium response % of control (active compounds read low), % at 10 µM; 19% of 2,300 active;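 active means remaining agonist calcium response no higher than 100% minus 3 SD of agonist-only control wells, with starting fluorescence near control levels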;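 further: agonist BAM8-22 given at a near maximal EC90 to ECmax level; peak minus minimum fluorescence divided by baseline after agonist addition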
# HEK293 Ca flux = counter-screen for MrgX1 antagonists: effect in parental HEK293 cells. shares compounds with MrgX1 antag. Fluo-4 calcium fluorescence, FDSS. fluorescence ratio F(max-min)/F0 at 10 µM. 2% of 4,000 active;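 active means duplicate-averaged calcium fluorescence ratio at least three times the standard deviation of buffer wells, a nonspecific response in parental cells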
# HEK293 Ca counter = activity in parental HEK293 cells without MrgX1 | shares compounds with MrgX1 antag | 0.4% of 4,000 active | parental HEK293 calcium flux, Fluo-4 fluorescence ratio; active compounds read high | fluorescence ratio F(max-min)/F0 at 10 µM;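 active means calcium fluorescence ratio, averaged over duplicates, at least 3 SD of the buffer-well ratio, meaning a nonspecific response in receptor-free cells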;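 further: untransfected parental HEK293 lacking MrgX1 used as counterscreen for MrgX1 allosteric activators; fluorescence change taken during the second addition on a kinetic imager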
# HEK293 Ca cntr2 = MrgX1 activator counter-screen hit in parental HEK293 cells; shares compounds with MrgX1 antag; Fluo-4 calcium fluorescence (FDSS); active compounds read high; fluorescence ratio F(max-min)/F0 at 10 µM; 8.7% of 4,000 active;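 active means calcium fluorescence ratio at least three times the spread of buffer wells, meaning a non-specific response in parental cells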
# * marks the source's active call; other numbers are inactive results; i = inactive; . = no result shown. Only some compounds are listed: those with a hit (about 4.5% of all), similar ones and a draw of the others.
SMILES,MrgX1 antag,PHOSPHO1 block,RGS4 act,MrgX1 PAM,RGS4 block,MrgX1 ag,MrgX1 ant reconf,HEK293 Ca flux,HEK293 Ca counter,HEK293 Ca cntr2
Cc1cc(C)n2nc(-c3sccc3-n3c(C)ccc3C)cc2n1,i,37,i,i,i,i,.,.,.,.
O=C(c1ccnc(Cl)c1)N1CCCC(N2CCN(c3ccccc3F)CC2)C1 (stereo not drawn),i,4,i,i,i,i,.,.,.,.
CCOc1ccc(N2C(=O)CC(N(CCc3ccc(OC)c(OC)c3)C(=O)/C=C/C(=O)O)C2=O)cc1 (stereo not drawn),i,37,i,i,i,i,.,.,.,.
Cc1nnnn1-c1ccc(CC(=O)O)cc1,-7.1*,19,i,i,i,i,i,i,i,i
Cc1nc(N)sc1C(=O)OCC(C)C,-8.7*,4,i,i,i,i,i,i,i,i
CC(C#N)(Cc1ccccc1)Nc1ccccc1 (stereo not drawn),i,.,i,i,i,i,.,.,.,.
CCCNC(=O)Cn1cnc2sc(C(=O)N3CCN(Cc4ccc5c(c4)OCO5)CC3)c(C)c2c1=O,i,-1,i,i,i,i,.,.,.,.
Cc1ccc(-c2nn(-c3ccccc3)cc2C(=O)NCC(c2cccs2)N2CCOCC2)cc1 (stereo not drawn),i,.,i,i,i,i,.,.,.,.
COc1ccc(CCNc2nc(N3CCOCC3)nc(N3CCOCC3)n2)cc1OC,-5.9*,14,i,i,i,i,i,i,i,i
CCCOP(=O)(c1ccc(N(C)C)cc1)C(O)c1ccc(Br)cc1 (stereo not drawn),i,.,i,i,i,i,.,.,.,.
CCN1CCCC1CNC(=O)C(=O)NCCc1ccc(OC)c(OC)c1 (stereo not drawn),i,23,i,i,i,i,.,.,.,.
CC(=O)N1CN(CCCn2ccnc2)Cc2c1sc1c2CCCC1,-5.8*,5,i,i,i,i,i,i,i,i
CCN(CC)S(=O)(=O)c1ccc(NC(=O)Nc2cccc(C(F)(F)F)c2)cc1,-5.8*,3,i,i,i,i,64%*,i,i,i
Cc1ccc[n+](CC(=O)Nc2ccc(C)c(C)c2)c1,i,4,i,i,i,i,.,.,.,.
O=C(CCN1CCOCC1)N/N=C/c1cc(Br)cc(Br)c1O,i,40,i,i,i,i,.,.,.,.
COC(=O)Oc1cncc(C(=O)O)c1,-5.2*,11,i,i,i,i,i,i,i,i
c1ccc(-c2ccccc2OCCN2CCCC2)cc1,i,-7,i,i,i,i,.,.,.,.
CC1CCc2nc(/C(C#N)=C/c3ccncc3)sc2C1 (stereo not drawn),i,20,i,i,i,i,.,.,.,.
S=C(NCc1ccc(Cl)cc1Cl)NC1CCCCC1,-4.6*,-7,i,i,i,i,60%*,i,i,i
C=CCn1c(Cc2cccs2)nnc1SCC(=O)NC1CC1,-8.8*,28,i,i,i,i,i,i,i,i
Cc1[nH]c2ccccc2c(=O)c1CN1CCCCC1,-6.8*,7,i,i,i,i,i,i,i,i
CC(O)[C@H](NC(=O)C1CCN(C(=O)[C@H](Cc2ccccc2)NC(=O)OC(C)(C)C)CC1)C(=O)O (stereo partly drawn),i,20,i,i,i,i,.,.,.,.
O=C(CN1C(=O)C(=O)N(Cc2ccccc2)C1=O)Nc1ccc(F)c(Cl)c1,i,-24,i,i,i,i,.,.,.,.
CCc1cc2c(=O)[nH]c(-c3ccncc3)nc2s1,-6.6*,16,i,i,i,i,i,i,i,i
COc1ccc(-c2nnc3n2N=C(c2ccccc2)CS3)cc1OC,.,6,.,.,.,.,.,.,.,.
SMILES,MrgX1 antag,PHOSPHO1 block,RGS4 act,MrgX1 PAM,RGS4 block,MrgX1 ag,MrgX1 ant reconf,HEK293 Ca flux,HEK293 Ca counter,HEK293 Ca cntr2
Cc1cc(/C=N/Nc2nc(N)ncc2[N+](=O)[O-])c(C)n1-c1cccc(C(F)(F)F)c1,i,10,i,i,i,i,.,.,.,.
Cc1cc(C)cc(NC(=O)CSc2nc3[nH]ncc3c(=O)[nH]2)c1,-9.1*,-2,i,i,i,i,i,i,i,i
CCn1c(=O)[nH]c2cc(C(=O)Nc3cc(C)cc(C)c3)ccc2c1=O,-5.1*,15,i,i,i,i,82%*,i,i,i
CCOc1c(Br)cc(CNc2ccc3c(c2)OCCO3)cc1OC,i,37,i,i,i,i,.,.,.,.
CCCOc1ccc(CNC(=S)Nc2ccccc2)cc1Cl,-6.7*,1,i,i,i,i,77%*,i,i,i
O=C(CSc1nc2ccccc2c(=O)n1-c1ccccc1)c1c[nH]c2ccccc12,-6*,-17,i,i,i,i,i,i,i,i
COc1cc(-c2nnc(-c3ccccc3)o2)cc(OC)c1OC,-4.9*,5,i,i,i,i,i,i,i,i
O=C(c1ccc(Cl)c(S(=O)(=O)N2CCCCCC2)c1)N1CCN(c2ccccc2O)CC1,-4.8*,20,i,i,i,i,80%*,i,i,i
O=C(O)c1ccc2c(c1)SC1=NS(=O)(=O)CCN12,-14*,37,i,i,i,i,i,i,i,i
O=C(NC(c1ccccc1)c1cc(Cl)c2cccnc2c1O)c1cccnc1 (stereo not drawn),i,-2,i,i,i,i,.,.,.,.
